Laboratory results from ChEMBL document CHEMBL1932971, “Synthesis of uriedo and thiouriedo derivatives of peptide conjugated heterocycles - A new class of promising antimicrobials” (2012).
Numbered stars: 1 amine (or outer) side, 2 acyl side, 3 side chain; on linkers, the order of the positions; unused ones are H or OH. Peptide text beside a SMILES is read from it. * marks the point of attachment. Piperazinyl(4-(2,3-Cl2Ph)) = Clc1cccc(N2CCN(*)CC2)c1Cl; Thiocarbamoyl(N-4-ClPh) = S=C(Nc1ccc(Cl)cc1)*; Thiocarbamoyl(4-MeOPh) = COc1ccc(NC(=S)*)cc1; NH(4-MeO-phenyl) = COc1ccc(N*)cc1; NH(4-Cl-phenyl) = Clc1ccc(N*)cc1; X1 = Fc1ccc2c(C3CCN(*)CC3)noc2c1; CO = O=C([*:1])[*:2]

Assays:
Type in all cases: functional
Settings in all cases: read-out: DIZ
[1] = system: Staphylococcus aureus; assay: Antibacterial activity against coagulase-positive Staphylococcus aureus at 30 ug/ml after 24 hrs by agar well diffusion method
Procedure, shortened: (§1)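 Agar well diffusion. Inocula were grown in nutrient broth at 37 °C for 24 h, then subcultured in nutrient broth at room temperature. Compounds were made as a 1 mg/mL DMSO stock and diluted to 30 µg/mL final. Nutrient agar plates were spread-inoculated and 6 mm wells each got 0.1 mL. Controls were amoxicillin (reference) and DMSO (negative). Incubation was 24 h at 37 °C. Inhibition zone was measured in mm as the mean of three determinations.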

[2] = system: Aspergillus flavus; assay: Antifungal activity against Aspergillus flavus at 30 ug/ml after 72 hrs by agar well diffusion method
Procedure, shortened: (§2)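 Fungal well diffusion. Inocula were subcultured in nutrient broth for one day, then spread on solidified medium. Compounds were made as a 1 mg/mL DMSO stock and diluted to 30 µg/mL final. Each 6 mm well got 0.1 mL. Controls were bavistin (reference) and DMSO (negative). Plates stood for 3 days at room temperature. Inhibition zone was measured in mm as the mean of three determinations.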

[3] = system: Fusarium oxysporum; assay: Antifungal activity against Fusarium oxysporum at 30 ug/ml after 72 hrs by agar well diffusion method; procedure, shortened: as §2
[4] = system: Aspergillus niger; assay: Antifungal activity against Aspergillus niger at 30 ug/ml after 72 hrs by agar well diffusion method; procedure, shortened: as §2
[5] = system: Klebsiella pneumoniae; assay: Antibacterial activity against Klebsiella pneumoniae at 30 ug/ml after 24 hrs by agar well diffusion method; procedure, shortened: as §1
[6] = system: Escherichia coli; assay: Antibacterial activity against Escherichia coli at 30 ug/ml after 24 hrs by agar well diffusion method; procedure, shortened: as §1
[7] = system: Xanthomonas oryzae; assay: Antibacterial activity against Xanthomonas oryzae at 30 ug/ml after 24 hrs by agar well diffusion method

Row | Structure (SMILES) | zone of inhibition at 30 µg/mL [1] [mm] | zone of inhibition at 30 µg/mL [2] [mm] | zone of inhibition at 30 µg/mL [3] [mm] | zone of inhibition at 30 µg/mL [4] [mm] | zone of inhibition at 30 µg/mL [5] [mm] | zone of inhibition at 30 µg/mL [6] [mm] | zone of inhibition at 30 µg/mL [7] [mm]
1 | CC[C@H](C)[C@H](NC(=O)CNC(=O)CNC(=S)Nc1ccc(OC)cc1)C(=O)N1CCC[C@H]1C(=O)N1CCC(c2noc3cc(F)ccc23)CC1 ({Thiocarbamoyl(4-MeOPh)}-GGIP-X1) | 16 | 22 | 24 | 26 | 14 | 24 | 20
2 | O=C([C@H](Cc1c[nH]c2ccccc12)NC(=S)Nc1ccccc1F)N1CCN(c2cccc(Cl)c2Cl)CC1 | 12 | 12 | 6 | 11 | 11 | 10 | 10
3 | COc1ccc(NC(=S)NCC(=O)N[C@@H](Cc2ccccc2)C(=O)NCC(=O)N[C@@H](Cc2ccccc2)C(=O)N2CCC[C@H]2C(=O)N2CCN(c3cccc(Cl)c3Cl)CC2)cc1 ({Thiocarbamoyl(4-MeOPh)}-GFGFP-{Piperazinyl(4-(2,3-Cl2Ph))}) | 26 | 28 | 29 | 32 | 29 | 29 | 28
4 | COc1ccc(NC(=S)NCC(=O)N[C@H](C(=O)NCC(=O)N[C@H](C(=O)N2CCC[C@H]2C(=O)N2CCN(c3cccc(Cl)c3Cl)CC2)C(C)C)C(C)C)cc1 ({Thiocarbamoyl(4-MeOPh)}-GVGVP-{Piperazinyl(4-(2,3-Cl2Ph))}) | 22 | 23 | 24 | 29 | 22 | 27 | 26
5 | COc1ccc(NC(=O)NCC(=O)N[C@H](C(=O)NCC(=O)N[C@H](C(=O)N2CCC[C@H]2C(=O)N2CCC(c3noc4cc(F)ccc34)CC2)C(C)C)C(C)C)cc1 ({NH(4-MeO-phenyl)-CO}-GVGVP-X1) | 23 | 27 | 27 | 30 | 27 | 26 | 33
6 | CC[C@H](C)[C@H](NC(=O)CNC(=O)CNC(=S)Nc1ccc(Cl)cc1)C(=O)N1CCC[C@H]1C(=O)N1CCC(c2noc3cc(F)ccc23)CC1 ({Thiocarbamoyl(N-4-ClPh)}-GGIP-X1) | 21 | 27 | 29 | 29 | 21 | 28 | 25
7 | O=C([C@H](Cc1c[nH]c2ccccc12)NC(=S)Nc1ccccc1F)N1CCC(c2noc3cc(F)ccc23)CC1 | 9 | 10 | 7 | 13 | 9 | 13 | 12
8 | COc1ccc(NC(=O)NCC(=O)N[C@@H](Cc2ccccc2)C(=O)NCC(=O)N[C@@H](Cc2ccccc2)C(=O)N2CCC[C@H]2C(=O)N2CCC(c3noc4cc(F)ccc34)CC2)cc1 ({NH(4-MeO-phenyl)-CO}-GFGFP-X1) | 28 | 29 | 32 | 35 | 30 | 30 | 30
9 | CC[C@H](C)[C@H](NC(=O)CNC(=O)CNC(=O)Nc1ccc(Cl)cc1)C(=O)N1CCC[C@H]1C(=O)N1CCC(c2noc3cc(F)ccc23)CC1 ({NH(4-Cl-phenyl)-CO}-GGIP-X1) | 19 | 24 | 26 | 27 | 18 | 26 | 22
10 | CC[C@H](C)[C@H](NC(=O)CNC(=O)CNC(=S)Nc1ccc(Cl)cc1)C(=O)N1CCC[C@H]1C(=O)N1CCN(c2cccc(Cl)c2Cl)CC1 ({Thiocarbamoyl(N-4-ClPh)}-GGIP-{Piperazinyl(4-(2,3-Cl2Ph))}) | 22 | 26 | 28 | 28 | 20 | 27 | 24
11 | CC[C@H](C)[C@H](NC(=O)CNC(=O)CNC(=S)Nc1ccc(OC)cc1)C(=O)N1CCC[C@H]1C(=O)N1CCN(c2cccc(Cl)c2Cl)CC1 ({Thiocarbamoyl(4-MeOPh)}-GGIP-{Piperazinyl(4-(2,3-Cl2Ph))}) | 18 | 21 | 23 | 25 | 13 | 23 | 19
12 | O=C(CNC(=O)Nc1ccc(Cl)cc1)NCC(=O)N[C@@H](Cc1ccccc1)C(=O)N1CCC[C@H]1C(=O)N1CCC(c2noc3cc(F)ccc23)CC1 ({NH(4-Cl-phenyl)-CO}-GGFP-X1) | 21 | 26 | 28 | 31 | 23 | 28 | 25
13 | O=C(CNC(=O)Nc1ccc(Cl)cc1)NCC(=O)N[C@@H](Cc1ccccc1)C(=O)N1CCC[C@H]1C(=O)N1CCN(c2cccc(Cl)c2Cl)CC1 ({NH(4-Cl-phenyl)-CO}-GGFP-{Piperazinyl(4-(2,3-Cl2Ph))}) | 20 | 25 | 27 | 30 | 22 | 27 | 24
14 | O=C(CNC(=S)Nc1ccc(Cl)cc1)NCC(=O)N[C@@H](Cc1ccccc1)C(=O)N1CCC[C@H]1C(=O)N1CCN(c2cccc(Cl)c2Cl)CC1 ({Thiocarbamoyl(N-4-ClPh)}-GGFP-{Piperazinyl(4-(2,3-Cl2Ph))}) | 23 | 28 | 30 | 32 | 25 | 29 | 26
15 | COc1ccc(NC(=O)NCC(=O)NCC(=O)N[C@@H](Cc2ccccc2)C(=O)N2CCC[C@H]2C(=O)N2CCN(c3cccc(Cl)c3Cl)CC2)cc1 ({NH(4-MeO-phenyl)-CO}-GGFP-{Piperazinyl(4-(2,3-Cl2Ph))}) | 16 | 19 | 22 | 26 | 18 | 25 | 23
16 | O=C(Nc1ccccc1F)N[C@@H](Cc1c[nH]c2ccccc12)C(=O)N1CCC(c2noc3cc(F)ccc23)CC1 | 8 | 9 | 8 | 12 | 8 | 11 | 11
